This is a sample that favours compounds with a hit; in the whole collection about 3.3% have one here.
PMI act hi M6P: human PMI activators, high substrate, primary screen, biochemical, fluorescence intensity, near-saturating mannose 6-phosphate. coupled PMI enzyme assay, resazurin fluorescence, 20 min; stronger effect = higher value; 1 = untreated enzyme, 0 = substrate-free blank. activation factor at 20 µM. actives 0.34% (n = 190,000);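 active = activation factor of 2 or more at 20 µM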
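Test system: human phosphomannose isomerase with PGI, G6PDH, diaphorase coupling enzymes; Amount: PMI at 15 ng/mL final; Reagent: Mannose-6-phosphate 1.0 mM (near-saturating) plus 0.22 mM NADP+; Timing: 20 min, room temperature; Technique: resorufin fluorescence at Ex 544/Em 590 nm; Dosing: 20 µM single dose.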
PMI act: activators of human PMI, primary screen, biochemical, fluorescence intensity, near-Km mannose 6-phosphate; purified human PMI, coupled resazurin fluorescence, 20 min; stronger effect = higher value; 1 = vehicle control, 0 substrate-free wells; activation factor at 20 µM; actives 0.005% (n = 190,000);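 active = activation factor of 2 or more at 20 µM, relative to plate controls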
ABCG2 block: ABCG2 efflux pump inhibitors, primary screen, multiplex with ABCB1, IgMXP3 cells, flow cytometry; inhibition, % at 6.6 µM; AID 1325, 2008; actives 0.1% (n = 190,000); Broad substrate specificity ATP-binding cassette transporter ABCG2 (Homo sapiens), Q9UNQ0; JC-1 efflux;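 active = inhibition above 80%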;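 note: 0% = DMSO and 100% = nicardipine control wells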
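Assay system – ABCG2 IgMXP3 and barcoded ABCB1 CCRF-Adr cell mix · Input – 3 million cells/mL in well · Reagent – JC-1 fluorescent substrate · Compound – single test compound dose, 6.6 µM final · Timing – 10 min exposure at 25 °C with rotation, no wash · Detection – flow cytometry of retained JC-1 fluorescence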
ROMK primary: ROMK potassium channel modulators, primary screen, cell-based, thallium flux, MLSMR library; ATP-sensitive inward rectifier potassium channel 1 (Homo sapiens), P48048; Tet-inducible ROMK, thallium flux fluorescence; actives lie on both sides; B-score at 10 µM; actives 2% (n = 130,000); AID 1918, 2009;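 active = signal ratio slope over the read window, or its plate-corrected B-score, at least 3 SD from the plate mean, either direction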;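 note: B-score of the F/F0 ratio slope over 7 to 12 s after thallium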
Target sequence (P48048 whole entry, looked up): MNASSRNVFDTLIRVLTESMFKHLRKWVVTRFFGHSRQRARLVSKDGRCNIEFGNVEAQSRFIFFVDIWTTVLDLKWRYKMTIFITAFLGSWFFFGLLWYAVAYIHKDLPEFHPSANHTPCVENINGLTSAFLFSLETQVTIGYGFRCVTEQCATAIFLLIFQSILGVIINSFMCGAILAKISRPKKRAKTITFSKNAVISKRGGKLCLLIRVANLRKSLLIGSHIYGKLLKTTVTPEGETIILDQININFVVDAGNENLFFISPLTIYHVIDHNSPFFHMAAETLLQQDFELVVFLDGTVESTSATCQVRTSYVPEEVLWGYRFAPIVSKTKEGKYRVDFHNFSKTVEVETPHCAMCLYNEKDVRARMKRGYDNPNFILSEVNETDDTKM
ABCB1 inh: ABCB1 efflux pump inhibitors, primary screen, cell-based, multiplex, flow cytometry, ABCG2 counter-screen; ATP-dependent translocase ABCB1 (Homo sapiens), P08183; CCRF-Adr cells, JC-1 efflux; inhibition, % at 6.6 µM; actives 0.067% (n = 190,000); AID 1326, 2008; in the data active = inhibition above about 40%;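 note: 0% = vehicle and 100% = reference inhibitor; higher value means more JC-1 retained so stronger ABCB1 efflux block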
Cl transport mod: KCC2 cotransporter modulators, thallium flux, primary screen, cell-based, HEK293 KCC2, FluoZin-2 fluorescence, MLSMR. actives 2.2% (n = 190,000). AID 1456, 2008. B-score of Tl+ flux slope (higher = more flux/activation; lower = inhibition) at 10 µM. Solute carrier family 12 member 5 (Homo sapiens), Q9H2X9. KCC2 cells, thallium flux FluoZin-2 fluorescence;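 active = thallium flux slope and its plate-corrected score both differing from the plate sample mean at a set confidence after two filtering rounds, in either direction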;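 note: slope of fluorescence scaled to starting intensity during 10 to 20 s after thallium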
KCC2 secondary: KCC2 modulators in sodium-free buffer, confirmation, cell-based, HEK293 KCC2, thallium flux, secondary assay; shares compounds with Cl transport mod; FluoZin2 fluorescence; stronger effect = higher value; normalised thallium flux (F/F0 slope) at 10 µM; actives 15% (n = 3,700);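 active = thallium flux slope above the same plate's solvent-only control mean plus 3 SD; inconclusive = the two replicate wells disagree; inactive = no significant difference from solvent-only control wells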
KCC2 bumet counter: thallium flux persisting under bumetanide in KCC2 cells, confirmation, counter-screen for KCC2 modulator project, cell-based, HEK293 KCC2, FluoZin2, secondary assay 3; shares compounds with Cl transport mod; normalized thallium flux at 10 µM; HEK293-KCC2 + bumetanide/ouabain; stronger effect = higher value; actives 49% (n = 3,700);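 active = thallium entry rate above the same plate's blocked-transporter control wells by more than 3 SD; inconclusive = the two repeat wells disagree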;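 note: raw slope of fluorescence over initial fluorescence between 10 and 20 s after thallium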
KCC2 secondary2: KCC2 modulators without ouabain present, confirmation, cell-based, HEK293 KCC2, thallium flux, FluoZin2, secondary assay 2 | actives 23% (n = 3,700) | shares compounds with Cl transport mod | normalized thallium flux at 10 µM | thallium flux FluoZin2 fluorescence; actives lie on both sides; F/F0 rise rate, 10–20 s post-thallium;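 active = thallium flux slope more than 3 SD above or below the plate's solvent-only control mean, mostly below; inconclusive = the two repeat wells disagreed; inactive = no significant shift from solvent-only controls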;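 note: raw slope with 0.1% DMSO as baseline and bumetanide as block control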
HEK counter1: thallium flux modulation in parental HEK cells, confirmation, counter-screen for KCC2 modulator project, cell-based, counterscreen 1; shares compounds with Cl transport mod; HEK293 parental cells, thallium flux FluoZin2, ouabain; baseline-ratio fluorescence slope, 10–20 s after thallium; thallium flux rate (normalised fluorescence) at 10 µM; actives 46% (n = 3,700); AID 1716, 2009;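 active = thallium flux rate significantly above the same plate's solvent-only control wells, beyond their mean plus 3 SD; inconclusive = the two replicate wells gave conflicting results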
KCC2 retest ouab: KCC2 inhibitors and activators, ouabain retest, confirmation, HEK-KCC2 cells. shares compounds with Cl transport mod. HEK293-KCC2, thallium flux FluoZin2 fluorescence; bidirectional: low = inhibitor, high = activator. raw Tl+ flux slope (below DMSO = inhibition, above = activation) at 10 µM. actives 48% (n = 3,700). AID 1717, 2009;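 active = thallium flux slope beyond 3 SD from same-plate DMSO control mean in most replicates, usually higher, sometimes lower; inconclusive = repeat tests gave conflicting results; inactive = no significant difference from controls in most replicates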;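 note: slope of initial-normalized fluorescence between seconds 10 and 20 after thallium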
HEK293 Tl flux2: native HEK Tl+ uptake effects, second counter-screen – HEK cells, counterscreen 2, counter-screen for KCC2 modulator project, confirmation. shares compounds with Cl transport mod. HEK293 parental, thallium flux FluoZin-2 fluorescence slope. thallium flux slope at 10 µM. actives 33% (n = 3,700). AID 1718, 2009;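 active = thallium flux slope above the same plate's solvent-control mean plus 3 SD in both duplicate wells; inconclusive = duplicate wells that disagreed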;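 note: run without ouabain in cells lacking the KCC2 cotransporter; slope of fluorescence scaled to its starting value between 10 and 20 s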
* hit, by the source's call; u = inconclusive; x = no result shown.

SMILES	PMI act hi M6P	PMI act	ABCG2 block	ROMK primary	ABCB1 inh	Cl transport mod	KCC2 secondary	KCC2 bumet counter	KCC2 secondary2	HEK counter1	KCC2 retest ouab	HEK293 Tl flux2
COc1ccc(N/N=C(/C(C)=O)N2CCCc3ccccc32)cc1	x	x	x	x	x	-1.53	x	x	x	x	x	x
CC(c1ccccc1)n1c(Cn2ncc3ccccc3c2=O)n[nH]c1=S (centres undefined)	0.9	0.9	-5.1	-0.149	-0.7	-0.127	x	x	x	x	x	x
CN(C)C(=O)C(=O)c1cccn1-c1cccc(Cl)c1C#N	0.8	0.9	2.4	x	1.2	-0.392	x	x	x	x	x	x
S=c1[nH]nc(-c2cccs2)n1C1CCCCC1	x	x	x	x	x	11.5*	0.011	0.0158*	0.0359	0.0132*	0.0257*	u
S=C(NCCc1ccccc1)NCc1cccs1	1.1	1.1	0.9	x	-1.0	-4.44*	0.0186	0.00448	0.0253*	0.00702	0.014	0.00986
Cc1cc(C)c(OCCNC(=O)c2ccccc2Sc2ccccc2C#N)c(C)c1	0.9	0.8	20.9	x	1.8	-0.856	x	x	x	x	x	x
Cc1c(Cl)c([N+](=O)[O-])nn1CC(=O)NC(C)C1CC2CCC1C2 (centres undefined)	1	0.9	-3.0	-2.34	-0.6	-0.353	x	x	x	x	x	x
N#C/C(=C(/O)c1ccc(F)cc1)c1nc2ccccc2s1	0.9	1	16.1	1.32	-2.5	-4.83*	0.00728	0.00576	0.0318	0.00593*	0.0158*	0.00961
Cc1ccc(C(=O)N/C(=C\c2ccccc2)C(=O)NCc2cccnc2)cc1	1.1	1	-0.1	-1.49	-0.5	-0.513	x	x	x	x	x	x
CS/C(=C\[N+](=O)[O-])Nc1ccc(OC(F)(F)F)cc1	1	1.1	1.1	-0.346	0.7	-4.2*	0.00764	u	0.0255*	u	0.0138*	0.0118

High-throughput results: PubChem BioAssay, several laboratories
